By viability is commonly meant a read-out of living cells in per cent, often relative to untreated cells. One may read the inhibition as the drop in the measured response relative to a control, in per cent.

Data on 17 compounds can be found in PubChem BioAssay.

Assay [1] in a line: OD615 S. cerevisiae growth inhibition, permissive medium, pilot counter-assay, permissive growth control for S. cerevisiae lifespan shortening project (AID 705;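 active = growth inhibition above 25% in both replicates, a cutoff set 3 SD above the mean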). The conditions noted are these: OD615, 24 h, at 10 µM, hits give high values. In outline:
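Timing: 24 h exposure, 30 °C / Material: Saccharomyces cerevisiae strain carrying genetically modified DeaD replicative-lifespan system / Signal: OD at 615 nm / Compound: 10 µM single dose, 0.25% DMSO / Medium: SC raffinose/galactose permissive medium / Evaluation: reduction in yeast growth (OD615)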

Assay [2] in a line: Restrictive medium S. cerevisiae growth inhibition, OD615, pilot screen of yeast lifespan reduction project, restrictive growth control (AID 706;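 active = growth inhibition above a set limit, 3 SD over mean compound inhibition, in both replicates, cut at about 43% in these data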;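 note: modified DeaD lifespan yeast strain shifted to restrictive glucose medium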). The following applies: OD615, 48 h, at 10 µM, hits give high values. In a few lines:
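System: Engineered S. cerevisiae DeaD strain | Detection: OD615 | Buffer or medium: CSMM-D glucose medium | Doses: 10 µM compound, 0.25% DMSO | Timing: 4 h pre-growth plus 48 h compound exposure, 30 °C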

Assay [3] can be described thus: viability gain of MRP-1-high H69AR cells under doxorubicin, pilot screen, MRP-1 activator project, CellTiter-Glo, duplicate (AID 807;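 active = viability increase at or above a cutoff of the median across tested compounds plus 3 SD, cut at about 8.5% in these data, passing the limit was not always enough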;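 note: compound pretreatment 18-22 h then 72 h combined with doxorubicin; 0% = doxorubicin alone and 100% = vehicle without doxorubicin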). The conditions noted are these: H69AR viability with doxorubicin, CellTiter-Glo luminescence; at 10 µM; hits give high values. (In general: ATP-based viability assays read luminescence as a measure of living cells.)
Assay [4] can be described thus: growth suppression of beta-catenin knockout HCT116, pilot screen, human colon tumor cells (AID 823;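 active = cell viability at or below a set limit in both duplicate runs, the limit being the all-compound median minus 4 SD, cut at about 23% in these data, passing the limit was not always enough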;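 note: 0% = wells killed by 20 µM Hyamine and 100% = untreated DMSO cell wells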). The conditions noted are these: CellTiter-Glo, 60 h, at 10 µM, hits give low values.
Assay [5] in a line: growth suppression of PTEN-deleted HCT116, pilot screen, cell-based, HCT116 clonal line, CellTiter-Glo (AID 824;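 active = viability at or below 27.92% in each of two runs, the all-compound median minus 4 SD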;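 note: 0% = 20 µM Hyamine control and 100% = vehicle cell control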). The following applies: 60 h, at 10 µM, hits give low values.
Assay [6] in a line: inhibitors of the yeast RAM network, pilot screen, dse1pr::URA3 reporter, 5-FOA selection (AID 869;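 active = inhibition over a set limit, the all-compound mean plus 3 SD, in both replicate runs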;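 note: 0% = DMSO wells with no growth and 100% = 10 µM 1-NA-PP1 with full growth; RAM network block rescues cells from 5-FOA so hits raise OD615 growth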). The following applies: S. cerevisiae dse1pr::URA3 5-FOA growth, OD615, 2 d; at 10 µM; hits give high values; strain carries analog-sensitive mutant Cbk1 kinase.
Assay [7] can be described thus: RAM signaling pathway blockade in yeast – S. cerevisiae, Pdr1DBD-CYC8 efflux-inhibited sensitized strain, primary screen (AID 1298).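 Note: 0% = DMSO untreated cells without growth and 100% = 10 µM 1-NA-PP1 full growth; higher means more yeast growth rescued from 5-FOA killing.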 The following applies: S. cerevisiae cbk1-as DSE1-URA3 strain, 5-FOA growth OD615, 2 d; at 50 µM; hits give high values.

Each structure is given as a SMILES string. Values without a mark were called inactive. Inconclusive results are not listed. Active and inactive are the calls of the source.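 Rule for the calls, unless noted: active = RAM network inhibition above 8.4% in each of two replicates, 3 SD over the compound average; inconclusive = above 8.4% inhibition in only one replicate; inactive = 8.4% inhibition or less in each replicate.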

As for `O=C(NCCc1ccccc1)c1ccncc1`, the growth inhibition in assay [1] is -5.38%; in assay [2], 4.46%. In addition, the viability increase in assay [3] was -0.91%. Besides, the viability in assay [4] is 88.8%; in assay [5], 93.5%. Moreover, the inhibition in assay [6] is 1.67%. In addition, the RAM network inhibition in assay [7] was 0.86%.

With `COc1ccccc1C1C(C(N)=O)=C(C)Nc2nc(-c3ccccc3Cl)nn21` (centres undefined), the growth inhibition in assay [1] was -4.68%; in assay [2] it was -4.21%. Moreover, the viability increase in assay [3] was -2.13%. For the same compound, the viability in assay [4] was 92.9%; in assay [5], 95.8%. The inhibition in assay [6] was 0.48%. For the same compound, the RAM network inhibition in assay [7] was -2.19%.

For the compound `CC1Cc2nc(SCC(=O)N3CCOCC3)n(-c3ccccc3)c(=O)c2S1` (centres undefined), the growth inhibition was -10.7% in assay [1] and -11.7% in assay [2]. In addition, in assay [3], the viability increase is -0.68%. The values for the viability in assay [4] and in assay [5] were 111% and 104%, respectively. The inhibition in assay [6] was 0.16%. Besides, the RAM network inhibition in assay [7] is 0.95%.

Consider `CC1CCCCN1C(=O)c1ccccc1NC(=O)c1ccco1` (centres undefined), for which the growth inhibition in assay [1] is -17.6%; in assay [2], -14.8%. For the same compound, the viability increase in assay [3] was -2.69%. For the same compound, the viability was 94.7% in assay [4] and 96.5% in assay [5]. Moreover, the inhibition in assay [6] was 2.17%. In addition, the RAM network inhibition in assay [7] is 1.7%.

Consider `COc1ccc(NC(=O)CSc2nnc(-c3ccc(C)cc3)n2N)cc1`, for which the growth inhibition in assay [1] is -3.98%; in assay [2], -4.99%. Moreover, the viability increase in assay [3] was 0.54%. Moreover, the viability was 100% in assay [4] and 92.8% in assay [5]. Moreover, the inhibition in assay [6] is 1.1%. For the same compound, in assay [7], the RAM network inhibition was 2.69%.

For the compound `Cn1c(SCc2nc(-c3ccc(Cl)cc3)no2)nnc1-c1ccco1`, the figures for the growth inhibition in assay [1] and in assay [2] were -8.54% and -0.675%, respectively. The viability increase in assay [3] is -2.85%. The viability in assay [4] is 90.6%; in assay [5], 85.6%. The inhibition in assay [6] was 2.02%. The RAM network inhibition in assay [7] was 6.31%.

Regarding `Cc1ccc(N2CN=c3s/c(=C\c4ccccn4)c(=O)n3C2)cc1`, the growth inhibition was -7.53% in assay [1] and 1.19% in assay [2]. Besides, the viability increase in assay [3] was -2.37%. Moreover, the viability was 86.8% in assay [4] and 98.7% in assay [5]. Moreover, the inhibition in assay [6] was -0.31%. For the same compound, in assay [7], the RAM network inhibition is 3.39%.

With `O=C(O)C1C2C=CC(C2)C1C(=O)OCC1CCCO1` (centres undefined), the growth inhibition in assay [1] was -6.31%; in assay [2], 1.68%. Also, the viability increase in assay [3] is -1.53%. In addition, the viability was 98.1% in assay [4] and 94.8% in assay [5]. Further, the inhibition in assay [6] is 0.865%. The RAM network inhibition in assay [7] is 1.34%.

As for `CCC(C)Nc1nc2c(c(=O)n(C)c(=O)n2C)n1Cc1ccc(Cl)cc1` (centres undefined), the figures for the growth inhibition in assay [1] and in assay [2] were -0.995% and -4.79%, respectively. Further, the viability increase in assay [3] was -4.21%. In addition, the viability in assay [4] was 79%; in assay [5] it was 70.6%. The inhibition in assay [6] was -0.035%. Moreover, the RAM network inhibition in assay [7] is 4.57%.

Consider `COc1cccc(C(=O)Nc2ccc3nc(N4CCN(c5ncccn5)CC4)cc(C)c3c2)c1OC`, for which the figures for the growth inhibition in assay [1] and in assay [2] were 12% and -8.24%, respectively. Moreover, the viability increase in assay [3] was -5.36%. In addition, the viability is 9.73% (active) in assay [4] and 12.8% (active) in assay [5]. Further, in assay [6], the inhibition is 0.73%. For the same compound, in assay [7], the RAM network inhibition was 4.05%.

On to `COc1ccc(S(=O)(=O)NCc2ccccc2Cl)cc1OC`, for which the values for the growth inhibition in assay [1] and in assay [2] were -5.85% and 2.66%, respectively. In addition, the viability increase in assay [3] is -1.42%. The viability in assay [4] is 102%; in assay [5], 96.1%. Further, in assay [6], the inhibition was 1.98%. Besides, in assay [7], the RAM network inhibition was 2.86%.

As to `COc1ccc(Nc2ncnc3c2oc2ccccc23)cc1`, the growth inhibition is -9.29% in assay [1] and 16.5% in assay [2]. The viability increase in assay [3] is -2.52%. The viability in assay [4] was 92.5%; in assay [5], 92%. The inhibition in assay [6] was -0.035%. The RAM network inhibition in assay [7] is 4.44%.

On to `COc1ccc(C(=O)Nc2c(F)c(F)c(F)c(F)c2F)c(OC)c1`, for which the results for the growth inhibition in assay [1] and in assay [2] were -11% and 3.84%, respectively. The viability increase in assay [3] was -1.15%. The viability was 100% in assay [4] and 102% in assay [5]. The inhibition in assay [6] was 2.96%. The RAM network inhibition in assay [7] was 2.45%.

With `O=C(CN1C(=O)CCC1=O)Nc1nc(-c2ccccn2)cs1`, the values for the growth inhibition in assay [1] and in assay [2] were -5.94% and -9.21%, respectively. Moreover, the viability increase in assay [3] was -0.35%. Further, the viability in assay [4] is 106%; in assay [5], 101%. Also, the inhibition in assay [6] is 0.045%. In addition, the RAM network inhibition in assay [7] was 3.42%.

For the compound `Cc1cccc(CSc2nnc(Cn3c(=O)sc4ccccc43)n2C)c1`, the growth inhibition in assay [1] is -2.34%; in assay [2], 1.82%. Moreover, the viability increase in assay [3] was -1.45%. The viability in assay [4] is 86.4%; in assay [5], 87.3%. Moreover, the inhibition in assay [6] is -0.065%. Further, the RAM network inhibition in assay [7] is 4.9%.

`O=S(=O)(Nc1ccc(O)cc1)c1cccc2cccnc12`: the values for the growth inhibition in assay [1] and in assay [2] were -1.12% and -4.81%, respectively. Besides, the viability increase in assay [3] is -1.95%. Besides, the values for the viability in assay [4] and in assay [5] were 93.9% and 87%, respectively. Besides, the inhibition in assay [6] is 2.25%. The RAM network inhibition in assay [7] was 0.83%.

As to `O=C(Cn1cnc2ccccc2c1=O)N(Cc1ccco1)c1ccc(O)cc1`, the growth inhibition in assay [1] is -4.45%; in assay [2] it was -19.6%. The viability increase in assay [3] is -1.76%. In addition, the figures for the viability in assay [4] and in assay [5] were 92% and 89.8%, respectively. Moreover, the inhibition in assay [6] was 0.94%. Moreover, the RAM network inhibition in assay [7] was -0.26%.
